In the library only some 1.6% were active in any assay of this set; here they are far more common.
UHRF1 MBD2 ctr: human UHRF1 methylated DNA binding inhibitors. Q96T88. UHRF1 binding to methylated oligo, TR-FRET. inhibition, % at 4.4 µM. 370,000 tested, 0.75% active. AID 687016; in the data active = inhibition above about 21%;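 also: UHRF1 SRA domain binding a hemimethylated CpG hairpin DNA probe; 0% = median of test compound wells and 100% = reference inhibitor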
LEDGF integ inh: blocks HIV-1 LEDGF/p75-dependent DNA integration; TR-FRET IN-LEDGF/p75 DNA integration, Eu/Cy5; inhibition, % at 3.7 µM; 370,000 tested, 0.64% active; AID 743269;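 active = inhibition above the screen-wide mean plus 3 SD, cut at about 13% in these data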;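 also: signal is the Cy5 over europium emission ratio at 671 and 618 nm; 0% = plate median of compound wells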
TDP2 inh: TDP2 (human) inhibition, absorbance primary screen | 370,000 tested, 0.34% active | AID 720702 | O95551 | inhibition, % at 12.8 µM | recombinant TDP2, T5PNP hydrolysis, p-nitrophenol absorbance 415 nm;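 active = inhibition above the mean of all tested compounds plus 3 SD, set per campaign, cut at about 25% in these data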;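 also: 0% = DMSO with enzyme and 100% = buffer with substrate but no TDP2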
Target sequence (O95551 whole entry, looked up): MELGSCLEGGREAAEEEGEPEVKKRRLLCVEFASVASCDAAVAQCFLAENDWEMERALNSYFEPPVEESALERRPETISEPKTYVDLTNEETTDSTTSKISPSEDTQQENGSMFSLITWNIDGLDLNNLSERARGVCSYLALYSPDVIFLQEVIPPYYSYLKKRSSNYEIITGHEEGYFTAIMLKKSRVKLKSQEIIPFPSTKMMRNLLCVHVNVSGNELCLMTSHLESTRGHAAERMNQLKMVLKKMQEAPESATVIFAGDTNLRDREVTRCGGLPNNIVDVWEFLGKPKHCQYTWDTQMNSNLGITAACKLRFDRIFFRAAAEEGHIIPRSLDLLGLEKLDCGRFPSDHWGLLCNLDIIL
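Assay system: Recombinant human TDP2 | Quantity: 120 nM TDP2 per well | Incubation: 2 h at 37 °C | Signal: Epi absorbance | Evaluation: Percent inhibition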
MBD2 inh: inhibitors of human MBD2 binding to methylated oligonucleotide. TR-FRET. inhibition, % at 4.4 µM. 370,000 tested, 0.31% active; in the data active = inhibition above about 13%
IN multimer act: activates HIV-1 integrase multimerization in LEDGF counter-screen; shares compounds with LEDGF integ inh; 2,000 tested, 17% active; TR-FRET HIV-1 integrase multimerization, biochemical; activation, % at 7.7 µM; in the data active = activation above about 8.9%
TR-FRET interf: TR-FRET optical interference, LEDGF/p75 integration counter-screen; shares compounds with LEDGF integ inh; TR-FRET optical interference counterscreen, HIV-1 IN multimerization; inhibition, % at 7.7 µM; 2,000 tested, under 10 active;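 active = inhibition above the mean over all tested compounds plus 3 SD, which no compound reached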;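 also: 0% = integrase with antibodies and DMSO and 100% = antibodies without integrase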
IN-LEDGF confirm: LEDGF/p75-dependent HIV-1 integration inhibition, confirmation. shares compounds with LEDGF integ inh. TR-FRET LEDGF/p75-dependent HIV-1 integration, biochemical. inhibition, % at 3.7 µM. 2,000 tested, 36% active; in the data active = inhibition above about 14%
* hit, by the source's call; . = not tested or not shown.

SMILES	UHRF1 MBD2 ctr	LEDGF integ inh	TDP2 inh	MBD2 inh	IN multimer act	TR-FRET interf	IN-LEDGF confirm
CC(C)(C)C(=O)N1Cc2cc(-c3ccccc3)ccc2-n2nncc2C1	1.2	14.8*	-11.2	-4.8	-1.4	7.0	0.9
COC1CC2C=C(C)C=CC=CC(=O)NC(c3ccccc3)CC=CCCC(O)CC(=O)C2=C1O (stereo unspecified)	19.0	22.4*	9.3	4.7	4.7	-23.6	49.8*
CCOC(=O)[C@]12Cc3cc(C)ccc3[C@H]1N(CCC(=O)OC)C(=O)c1ccccc12	13.0	3.4	-2.8	0.5	.	.	.
COc1cc([C@H]2OC[C@H]3[C@@H]2CO[C@@H]3c2cc(OC)c(O[C@@H]3O[C@H](CO)[C@@H](O)[C@H](O)[C@H]3O)c(OC)c2)cc(OC)c1O[C@H]1O[C@@H](CO)[C@H](O)[C@@H](O)[C@@H]1O	0.3	2.3	-8.6	-2.9	.	.	.
C=C1C(=O)O[C@@H]2C[C@@H](C)[C@@H]3C=CC(=O)[C@@]3(C)[C@@H](OC(=O)CC(=O)O[C@H]3[C@@H]4C(=C)C(=O)O[C@@H]4C[C@@H](C)[C@@H]4C=CC(=O)[C@]43C)[C@H]12	3.8	25.0*	-7.7	0.8	3.9	-19.5	59.2*
CC(=O)Nc1ccccc1C(=O)OCC(=O)c1ccc2ccccc2c1	-1.2	2.3	3.4	-5.6	.	.	.
COc1ccc(-n2c(O)c(C(C)=NCC3CCCO3)c(=O)[nH]c2=O)cc1 (stereo unspecified)	4.2	-4.6	-2.0	3.0	.	.	.
CCN(CC)c1ccc(N=Cc2c(O)n(Cc3ccco3)c(=O)[nH]c2=O)cc1	5.9	56.8*	19.1	2.0	3.5	-17.4	2.2
COc1ccc(CC2=NCCc3cc(OC)c(OC)cc32)cc1OC	21.4*	26.6*	30.6*	5.9	1.2	-6.2	1.9
O=C1NC(=O)N(c2ccccc2)C(=O)/C1=C/C=C/c1ccco1	5.7	28.3*	-0.6	6.9	0.4	-1.8	18.6*
COc1ccc2c(c1)NP(=S)(c1ccccc1)N2C (stereo unspecified)	15.2	18.2*	1.2	-8.5	5.2	-18.4	0.6
Cc1cc(/C=C2\C(=O)NC(=O)N(Cc3ccco3)C2=O)c(C)n1-c1ccc(C(=O)O)cc1	52.0*	48.0*	13.3	6.6	3.0	-10.8	9.7
COc1ccc(Cc2nccc3cc(OC)c(OC)cc23)cc1OC	18.7	32.6*	23.6	3.9	1.8	-6.3	5.7
CCc1ccc(N2C(=O)NC(=O)/C(=C\c3cc(C)n(-c4cc(C(=O)O)cc(C(=O)O)c4)c3C)C2=O)cc1	13.9	29.4*	0.7	-1.7	5.6	-20.1	21.4*
O=c1[nH]c(O)c(C=NC2CCCCC2)c(=O)[nH]1	-1.7	-0.1	16.6	-0.2	.	.	.
CCCCOc1ccc(C(C)=O)cc1Cc1c(O)[nH]c(=S)[nH]c1=O	1.7	-2.6	-6.3	2.5	.	.	.
CCOC(=O)C1CCN(/C=C2/C(=O)NC(=O)N(Cc3ccco3)C2=O)CC1	10.2	14.0*	1.4	-0.8	3.5	-12.7	2.9
Cc1c(OC(=O)N(C)C)ccc2c1O/C(=C\c1ccco1)C2=O	3.9	17.5*	-2.2	2.2	0.2	-0.6	-2.6
COc1ccc(CCNCc2ccncc2)cc1	-0.8	14.3*	6.4	-3.8	-2.6	9.4	1.6
C=C[C@@H]1C2=CCOC(=O)C2=CO[C@H]1O[C@@H]1O[C@H](CO)[C@@H](O)[C@H](O)[C@H]1O	2.6	1.5	4.5	1.4	.	.	.
Fc1ccc(N2Cc3ccccc3-n3nncc3C2)cc1	0.8	20.6*	-0.4	2.0	0.0	-0.2	19.2*
COc1ccc(-n2c(Cc3ccccc3)nc3ccccc3c2=O)cc1	-3.0	-2.3	8.6	0.8	.	.	.
CN(C)C(=O)Oc1ccc(Cl)c2ccccc12	5.7	4.2	-14.8	-4.6	.	.	.
CC1CN(c2ccc([N+](=O)[O-])c3cccnc23)CC(C)N1 (stereo unspecified)	-14.2	-3.4	-12.0	-12.1	.	.	.
CCCCn1nc(C)c(C(=O)O)c1Cl	-1.4	-1.7	-3.6	-0.5	.	.	.
SMILES	UHRF1 MBD2 ctr	LEDGF integ inh	TDP2 inh	MBD2 inh	IN multimer act	TR-FRET interf	IN-LEDGF confirm
CC(=O)N(C)C1=Nc2ccc(Cl)cc2C(c2ccccc2)=[N+]([O-])C1	-1.0	-0.8	5.5	-0.1	.	.	.
CCNc1cc(N2CCN(C)CC2)ccc1[N+](=O)[O-]	-23.2	0.6	2.4	-16.6	.	.	.
O=C(O)c1ccc(N=Cc2c(O)n(Cc3ccc(F)cc3)c(=O)[nH]c2=O)cc1	-1.5	3.0	9.4	-5.2	.	.	.
Fc1cccc(-c2ccc3c(c2)CN(c2cccc(Cl)c2)Cc2cnnn2-3)c1	6.7	33.6*	5.1	6.8	2.5	-12.6	20.3*
O=c1[nH]c2ccccc2n1C1CCN(C(c2nnnn2C2CCCCC2)C2CC2)CC1 (stereo unspecified)	3.4	2.5	-8.2	-3.1	.	.	.
Cc1ccc(N2C(=O)NC(=O)/C(=C\C=C\c3ccco3)C2=O)cc1C	12.2	29.2*	-1.9	4.6	0.8	-3.7	33.6*
N#Cc1c(/N=C/c2c(O)n(Cc3ccco3)c(=O)[nH]c2=O)sc2c1CCCC2	46.2*	34.1*	10.7	5.0	2.3	-11.5	10.2
Oc1ccc(CC2CC3CCN2CC3)cc1O (stereo unspecified)	2.8	-6.8	8.7	-0.5	.	.	.
Cc1ccccc1-n1c(C)cc(/C=C2/C(=O)NC(=O)N(Cc3ccco3)C2=O)c1C	11.1	49.4*	-5.2	6.8	-0.6	2.1	-0.2

From PubChem BioAssay
